# ABCG2 block – human ABCG2 inhibition, ABCB1 as counter-screen; Q9UNQ0; 190,000 compounds, 0.1% hits; inhibition, % at 6.6 µM; AID 1325; IgMXP3 cells, JC-1 efflux, flow cytometry;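 active = inhibition above 80%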;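 note: 0% = DMSO and 100% = nicardipine control wells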
#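 Read-out basis: Efflux inhibition in percent versus controls | Test system: ABCG2 IgMXP3 and barcoded ABCB1 CCRF-Adr cell mix | Quantity: 3 million cells/mL in well | Schedule: 10 min at 25 °C | Control set: Nicardipine as high control, DMSO as low control | Reagent: JC-1 as fluorescent efflux pump substrate | Signal: Flow cytometry of retained JC-1 fluorescence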
# NCF1 inh – inhibitors of human p47phox binding; 220,000 compounds, 0.53% hits; p47phox/p22phox peptide binding, fluorescence polarization, 2 h; P14598; inhibition, % at 24.7 µM;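 active = inhibition above about 30%, limit read from the data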;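 note: 0% = p47phox with labelled peptide and 100% = labelled peptide alone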
# HSV augment – HSV replication enhancement. HSV replication augmentation in cells, fold increase. maximum fold increase. 220,000 compounds, 0.005% hits. AID 1956; in the data active = maximum fold increase above about 1.5; tested in PC3 cells
# PHOSPHO1 block – PHOSPHO1 (human) inhibition | Q8TCT1 | recombinant PHOSPHO1, absorbance phosphatase assay | inhibition, % at 13.3 µM | 290,000 compounds, 1.1% hits; in the data active = inhibition above about 60%
# PKD1 kinase inh – inhibitors of human PKD1 kinase; inhibition, % (concentration not given with the values); PKD1 kinase fluorescence polarization assay; 200,000 compounds, 0.056% hits; Q15139; in the data active = inhibition above about 50%
# ABCB1 inh – inhibitors of human ABCB1 transporter, ABCG2 counter-screen; 190,000 compounds, 0.067% hits; AID 1326; inhibition, % at 6.6 µM; CCRF-Adr cells, JC-1 efflux, flow cytometry; in the data active = inhibition above about 40%;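 note: 0% = vehicle and 100% = reference inhibitor; higher value means more JC-1 retained so stronger ABCB1 efflux block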
# Target sequence (P08183 whole entry, looked up): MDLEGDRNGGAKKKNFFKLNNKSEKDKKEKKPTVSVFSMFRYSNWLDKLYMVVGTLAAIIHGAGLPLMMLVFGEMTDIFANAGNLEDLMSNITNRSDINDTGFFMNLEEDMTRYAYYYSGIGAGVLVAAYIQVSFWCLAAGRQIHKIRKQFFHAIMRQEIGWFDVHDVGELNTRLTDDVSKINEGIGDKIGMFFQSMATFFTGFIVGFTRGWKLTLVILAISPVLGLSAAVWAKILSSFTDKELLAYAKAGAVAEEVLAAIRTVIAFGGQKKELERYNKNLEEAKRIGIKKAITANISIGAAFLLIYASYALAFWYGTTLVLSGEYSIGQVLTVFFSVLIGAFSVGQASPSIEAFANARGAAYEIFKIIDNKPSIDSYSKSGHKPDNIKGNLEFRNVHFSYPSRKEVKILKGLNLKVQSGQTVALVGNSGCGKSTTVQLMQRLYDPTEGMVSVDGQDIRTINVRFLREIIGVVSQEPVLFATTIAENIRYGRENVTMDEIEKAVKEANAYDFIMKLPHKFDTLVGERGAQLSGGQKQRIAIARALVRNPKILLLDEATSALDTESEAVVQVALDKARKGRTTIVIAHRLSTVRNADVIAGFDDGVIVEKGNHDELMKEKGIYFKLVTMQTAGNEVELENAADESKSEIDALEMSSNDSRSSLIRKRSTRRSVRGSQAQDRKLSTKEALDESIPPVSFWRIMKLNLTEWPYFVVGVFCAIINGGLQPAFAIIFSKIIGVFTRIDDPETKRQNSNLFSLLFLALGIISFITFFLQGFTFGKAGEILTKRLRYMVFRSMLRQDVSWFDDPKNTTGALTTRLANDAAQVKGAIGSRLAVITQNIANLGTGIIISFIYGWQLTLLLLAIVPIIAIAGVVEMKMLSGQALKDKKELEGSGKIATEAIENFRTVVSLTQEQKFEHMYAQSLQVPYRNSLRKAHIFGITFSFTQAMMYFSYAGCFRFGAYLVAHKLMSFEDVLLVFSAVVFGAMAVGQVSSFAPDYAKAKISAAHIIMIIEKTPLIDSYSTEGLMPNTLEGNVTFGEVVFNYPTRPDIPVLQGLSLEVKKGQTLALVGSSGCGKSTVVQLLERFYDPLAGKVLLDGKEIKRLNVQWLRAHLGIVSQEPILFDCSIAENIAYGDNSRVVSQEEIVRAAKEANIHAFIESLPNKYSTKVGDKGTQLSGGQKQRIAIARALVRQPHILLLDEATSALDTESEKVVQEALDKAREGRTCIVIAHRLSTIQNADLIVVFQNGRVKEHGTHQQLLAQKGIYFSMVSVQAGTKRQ
# An asterisk follows results filed as active; i = inactive; u = inconclusive; x = no result given. This is a sample that favours compounds with a hit; in the whole collection about 1.6% have one here.
SMILES,ABCG2 block,NCF1 inh,HSV augment,PHOSPHO1 block,PKD1 kinase inh,ABCB1 inh
CCOC(=O)CSc1nnc(Cc2ccccc2)n1-c1cccc(Cl)c1,3,-9,i,23,-11,1
Cc1ccc(C(C)C)c(OCc2nc(-c3nonc3N)no2)c1,12,166*,i,4,1,1
CC(=O)OCCNc1cc(N2CCN(C)CC2)c2noc3c2c1C(=O)c1ccccc1-3,19,62*,i,-5,4,6
COc1ccc(NC(=O)C2C3C=CC(C3)C2C(=O)O)cc1 (stereo not drawn),x,-7,i,24,x,x
c1csc(-c2nn3c(C4COc5ccccc5O4)nnc3s2)c1 (stereo not drawn),0,-13,i,69*,-8,0
COc1ccccc1/C=C/C=N/n1c(-c2ccc(C)cc2)n[nH]c1=S,-5,3,i,86*,-7,-2
CC1Cc2nc(SCC(=O)N3CCc4ccccc43)n(C)c(=O)c2S1 (stereo not drawn),20,34*,x,-31,4,4
Cn1c(-c2ccc(C(C)(C)C)cc2)n[nH]c1=S,0,-12,i,69*,-5,0
Cc1ccc(O)c(C(=O)c2cnn(C(=O)COc3ccccc3C#N)c2)c1,x,32*,i,32,x,x
C=CCn1c(-c2cccn(Cc3ccccc3)c2=O)n[nH]c1=S,5,-6,i,-67,-17,0
CSc1nccc(N/N=C/c2ccccc2)n1,x,x,x,24,x,x
CCOC(=O)Cn1cc(C#N)c2cccc(CC)c21,3,-5,i,43,-10,0
CN1CCN(CCCNC(=O)C2CCN(c3nnc(-n4cccc4)s3)CC2)CC1,0,-8,x,29,5,0
CCCCC(=O)NC(=S)NNC(=O)CC#N,0,-11,i,95*,-8,0
Cc1sc2nc(CN3CCCCC3)nc(Nc3ccc4c(c3)OCCO4)c2c1C,5,-7,i,37,1,1
CCOc1cc(/C=C2\SC(=O)N(CC(=O)Nc3ccccc3F)C2=O)cc([N+](=O)[O-])c1O,-2,-6,i,29,1,0
O=C(NCCNS(=O)(=O)c1ccc(Cl)cc1)c1cc(OCC(F)(F)F)ccc1OCC(F)(F)F,3,-11,i,1,-7,0
CC(C)(C)c1cn(-c2ccccc2)c(=S)[nH]1,2,-10,i,76*,0,1
CCSc1ccc(-c2ccc(C)cc2)nn1,13,37*,i,7,-11,0
COc1ccc(-c2csc3nc(C(C)(C)C)oc(=O)c23)cc1OC,1,3,i,1,-13,0
COc1ccc(C(=O)CSc2nnc(CNc3ccc(C)cc3C)n2Cc2ccco2)cc1,9,-49,i,91*,-4,2
CC(=O)NC(=S)NNC(=O)COc1ccc([N+](=O)[O-])cc1,1,-2,i,67*,0,0
CCN1CCN(Cc2ccc(NC(=O)c3ccc(C)c(NC(=O)c4c[nH]c5cc(C(F)(F)F)ccc5c4=O)c3)cc2C(F)(F)F)CC1,x,73*,i,-3,x,x
CCOC(=O)C1=C(O)c2ccccc2C(=O)/C1=C\c1ccc(C)cc1,8,57*,u,12,7,2
Cc1ccc(Cn2nc(C)c(NC(=O)CSc3nc4c(c(C(F)(F)F)n3)CCc3ccccc3-4)c2C)cc1,3,50*,i,4,-13,0
SMILES,ABCG2 block,NCF1 inh,HSV augment,PHOSPHO1 block,PKD1 kinase inh,ABCB1 inh
O=[N+]([O-])C1=CC=C2C(=NC3(CCCCC3)N2O)C1=NCCc1ccccc1,2,130*,i,-10,4,0
CCOC(=O)N1CCN(C(=O)CCCCCn2c(=S)[nH]c3cc4c(cc3c2=O)OCO4)CC1,1,-9,i,-11,-2,0
CC(=O)Nc1sc(N)nc1-c1ccccc1,0,-10,i,80*,-1,0
C=C(C)c1cccc(C(C)(C)NC(=O)NCc2ccncc2)c1,3,-9,i,66*,-4,0
CCOc1ccccc1N(CC)C(=O)c1nn(C)c2c1CSc1ccccc1-2,x,x,x,7,x,x
S=c1[nH]nc(COc2ccccc2)n1Cc1ccccc1,-4,1,i,8,3,-1
CS/C(=N\S(=O)(=O)c1cccs1)NC(=O)CSc1nc2ccccc2s1,-2,-42,i,100*,-6,0
COc1cc(-c2nc(CN3CCN(c4ncccn4)CC3)c(C)o2)ccc1F,1,-1,i,23,0,0
COc1ccccc1/C=C/CN1CCC(Oc2cc(C(=O)NC3CC3)ccc2OC)CC1,x,x,x,65*,x,x
COCCNC(=O)C(=O)N/N=C/c1cccs1,0,-1,i,65*,1,1
CC(=O)c1ccc(NC(=O)C2CC(c3ccc(F)cc3)=NO2)cc1 (stereo not drawn),2,6,i,12,-10,0
CCOC(=O)C1CCN(c2nc3c(C)cccn3c(=O)c2/C=C(\C#N)S(=O)(=O)c2ccccc2)CC1,x,-48,i,19,x,x
Cc1cccc(NC(=S)NC2CC3CCC(C2)N3Cc2ccco2)c1C (stereo not drawn),14,-1,i,-8,2,2
CCOc1ccc(CN2CCNC(=O)C2CC(=O)NCc2csc(C)n2)cc1 (stereo not drawn),x,x,x,2,x,x
CC(=O)c1cccc(NC(=O)C2CCN(S(=O)(=O)c3ccccc3)CC2)c1,4,1,i,-29,3,1
CCN1CCN(C(=O)N(c2ccccc2)c2ccccc2)CC1,x,x,x,28,x,x
O=C1CSC(c2ccccn2)N1c1ccc(F)cc1F (stereo not drawn),0,4,i,-16,8,1
CCCCNC(=S)NNC(=O)c1ccoc1C,-1,5,i,46,-11,0
CCc1ccc(NC(=O)CN(C)S(=O)(=O)c2ccc3[nH]c(=O)oc3c2)cc1,x,x,x,-10,x,x
C/C(=N/NC(=O)c1ccc2c(c1)OCO2)c1ccc(NC(=O)C(F)(F)F)cc1,4,34*,i,-6,-1,0
COc1ccc(Cn2c(=O)[nH]c3cc(C(=O)NC4CCCC4)ccc3c2=O)cc1,2,2,i,7,56*,0
CCOC(=O)N1CCN(C(=O)Cn2nc(C)n3nc(-c4ccc(CC)cc4)cc3c2=O)CC1,x,x,x,32,x,x
CCOC(=O)C1(C)/C(=N/Nc2ccccc2)C(=O)C(=O)N1c1ccccc1 (stereo not drawn),1,-10,i,99*,-6,0
Cc1ccc(-n2c(C)cc(/C=N/Nc3ccc([N+](=O)[O-])cn3)c2C)cc1,2,-10,x,101*,-2,1
Cc1ccc(Cl)cc1NC(=O)C(=O)N/N=C/c1ccc2c(c1)OCO2,x,x,x,26,x,x
CCN(c1ccc(NC(=O)CSc2nnc3nc(C)cc(C)n23)cc1)C(C)C,2,1,i,73*,-8,1
C=CCNc1sc(C(=O)c2ccc(Br)s2)c(N)c1C#N,-1,-31,i,82*,-8,0

# Screening results deposited in PubChem by several laboratories.
